# KCNK3 block: human KCNK3 channel inhibitors, primary screen, CHO cells, FluxOR thallium flux, B-score; FluxOR fluorescence; stronger effect = lower value; B-score at 10 µM; actives 0.84% (n = 340,000);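 active means B-score under library mean minus 4 SD, starting fluorescence ratio at most library mean plus 5 SD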;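 further: more negative B-score means stronger inhibition of thallium flux through KCNK3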
# Target sequence (O14649 whole entry, looked up): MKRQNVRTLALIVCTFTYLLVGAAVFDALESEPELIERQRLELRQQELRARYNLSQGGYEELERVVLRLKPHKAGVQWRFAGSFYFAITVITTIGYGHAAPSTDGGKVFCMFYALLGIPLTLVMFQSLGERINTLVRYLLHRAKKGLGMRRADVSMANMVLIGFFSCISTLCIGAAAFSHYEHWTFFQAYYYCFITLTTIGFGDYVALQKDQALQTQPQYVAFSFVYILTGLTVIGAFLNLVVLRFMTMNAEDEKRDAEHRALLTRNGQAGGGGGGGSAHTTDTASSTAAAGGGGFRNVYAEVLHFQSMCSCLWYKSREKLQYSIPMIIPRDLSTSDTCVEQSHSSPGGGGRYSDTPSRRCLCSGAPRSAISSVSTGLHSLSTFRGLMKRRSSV
# KCNQ1 inh: inhibitors of human KCNQ1 channel, primary screen, cell-based, thallium flux, high-throughput; Potassium voltage-gated channel subfamily KQT member 1 (Homo sapiens), P51787; CHO-K1 KCNQ1, FluxOR thallium flux fluorescence; stronger effect = higher value; B-score at 10 µM; actives 1.3% (n = 310,000); AID 2642, 2010;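 active means compounds whose thallium flux B-score, printed positive for inhibition, exceeds three library SD while starting fluorescence stays within three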;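 further: channel opened by potassium depolarization with thallium stimulus after 20 min compound exposure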
# KCNQ1 pot: potentiators or activators of KCNQ1 channel, primary screen, cell-based, thallium flux, high-throughput. CHO-K1 KCNQ1, thallium flux FluxOR fluorescence; stronger effect = higher value. B-score at 10 µM. actives 0.35% (n = 310,000);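 active means fluorescence ratio B-score, a plate-corrected score, at least three library SD, with initial intensity B-score within 5 SD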
#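 Test system: CHO-K1 cells stably expressing KCNQ1 / Medium: assay buffer / Also added: depolarizing K+/Tl+ stimulus, K2SO4 and Tl2SO4 each 12.5 mM in 5x stock / Incubation: 90 min dye loading and 20 min compound exposure, both at room temperature / Signal: thallium influx via FluxOR fluorescence, kinetic imaging / Evaluation: B score of baseline-normalized fluorescence ratio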
# KCNK9 inh: KCNK9 potassium channel inhibitors, primary screen, HEK293 cells, thallium flux; B-score at 10 µM; actives 1.2% (n = 310,000); FluxOR thallium flux fluorescence; stronger effect = lower value; Potassium channel subfamily K member 9 (Homo sapiens), Q9NPC2; AID 488922, 2010;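 active means ratio B-score over 3 SD below the library mean, with starting fluorescence within 5 SD of its mean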;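 further: negative B-score means less thallium flux so channel inhibition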
# Target sequence (Q9NPC2 whole entry, looked up): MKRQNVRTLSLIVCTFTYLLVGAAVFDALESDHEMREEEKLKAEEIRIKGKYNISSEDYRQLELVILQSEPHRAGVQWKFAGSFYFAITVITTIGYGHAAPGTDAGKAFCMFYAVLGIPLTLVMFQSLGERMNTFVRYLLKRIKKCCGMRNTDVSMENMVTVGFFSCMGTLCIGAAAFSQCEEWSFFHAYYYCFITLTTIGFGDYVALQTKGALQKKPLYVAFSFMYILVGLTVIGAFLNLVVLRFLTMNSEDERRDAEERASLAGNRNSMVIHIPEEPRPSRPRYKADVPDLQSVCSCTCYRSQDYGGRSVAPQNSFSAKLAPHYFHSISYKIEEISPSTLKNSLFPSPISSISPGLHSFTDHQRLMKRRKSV
# Kir21 block: inhibitors of mouse Kir2.1 inward-rectifier potassium channel. Inward rectifier potassium channel 2 (Mus musculus), P35561. HEK293-Kir2.1, FluxOR thallium flux fluorescence; stronger effect = lower value. B-score at 10 µM. actives 0.85% (n = 310,000);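 active means fluorescence ratio B-score at or below minus 3 SD of library scores, with starting-brightness B-score within 2 SD, cut at about -4.2 in these data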;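 further: channel flux triggered by added potassium and thallium sulfate stimulus; B-score of peak minus minimum fluorescence over baseline after thallium stimulus; more negative B-score means stronger Kir2.1 block with less thallium influx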
# hERG protect: hERG rescue from dofetilide block, primary screen, cell-based, CHO-hERG, FluxOR thallium flux, dofetilide IC70 | AID 1511, 2009 | actives 0.51% (n = 310,000) | dofetilide IC70 present | activation (rescue from dofetilide block), less the hit threshold, % at 10 µM;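 active means activation above the mean of controls blocked by dofetilide plus 5 SD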;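 further: thallium influx through hERG after potassium depolarization seen as dye fluorescence rise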
# KCNQ1 block val: KCNQ1 potassium channel inhibitors, confirmation, cell-based, Tl flux, duplicate; shares compounds with KCNQ1 inh; KCNQ1 cell line, FluxOR thallium flux fluorescence; inhibition, % at 10 µM; actives 93% (n = 1,600);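 active means primary screen active, with duplicate mean exceeding buffer control mean plus 3 SD of buffer wells, cut at about 28% in these data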;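 further: 0% = buffer control ratio and 100% = XE991 inhibitor control ratio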
# CHO Tl flux: thallium flux effects in parental CHO cells, counter-screen for KCNQ1 inhibitor project, cell-based, Tl flux | shares compounds with KCNQ1 inh | parental CHO-K1, FluxOR thallium flux fluorescence ratio; stronger effect = lower value; zero means no signal rise above baseline | fluorescence ratio (Tl flux) at 10 µM | actives 21% (n = 1,600);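 active means mean of duplicate thallium-flux fluorescence ratios in parental host cells more than 5 SD below the buffer control mean, cut at about 0.38 in these data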;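 further: ratio is peak minus minimum fluorescence divided by baseline fluorescence; actives read low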
# KCNQ1 ephys val: KCNQ1 channel inhibitors, confirmation, orthogonal assay, cell-based, automated electrophysiology; KCNQ1-CHO cells, automated patch clamp current; calls only at 10 µM; actives 20% (n = 490); shares compounds with KCNQ1 inh;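 active means KCNQ1 current drop exceeding 3 SD of negative control wells, seen in both duplicate runs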;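 further: steady state current during a 2 s step from -80 to +40 mV; negative values mean current inhibition and positive values mean potentiation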
# KCNQ2 spec: KCNQ2 channel inhibition, selectivity assay for KCNQ1 inhibitor project, cell-based; KCNQ2 cells, FluxOR thallium flux fluorescence; shares compounds with KCNQ1 inh; inhibition, % at 10 µM; actives 71% (n = 1,600);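 active means mean percent inhibition of the KCNQ2 thallium signal more than 5 SD above the buffer-only control wells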;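 further: KCNQ2 expressed in CHO cells; 0% = buffer control wells and 100% = XE-991 inhibitor control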
# KCNQ1-KCNE1 inh: KCNQ1/KCNE1 channel inhibition, selectivity assay for KCNQ1 inhibitor project, CHO-K1 cells, thallium flux, FluxOR; FluxOR thallium flux fluorescence; actives 77% (n = 1,600); inhibition, % at 10 µM; AID 652147, 2013; shares compounds with KCNQ1 inh;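 active means mean percent inhibition of duplicate wells above the buffer-only control mean plus 3 SD of those controls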;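 further: 0% = buffer only wells and 100% = XE-991 inhibitor control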
# KCNK9 block conf: KCNK9 potassium channel inhibitors, confirmation, HEK293 cells, thallium flux, duplicate | shares compounds with KCNK9 inh | FluxOR thallium flux fluorescence | inhibition, % at 10 µM | actives 43% (n = 4,900) | AID 492992, 2010;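 active means thallium signal inhibited by more than 5 SD of the compound-free buffer control wells, on both duplicate plates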;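 further: 0% = assay buffer control wells without compound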
# Kir2-1 spec: mouse Kir2.1 channel inhibition, confirmation, selectivity assay for KCNK9 modulator project, cell-based, HEK293, thallium flux | inhibition, % at 10 µM | shares compounds with KCNK9 inh | AID 492993, 2010 | actives 4% (n = 4,900) | Kir2.1 cells, FluxOR thallium flux fluorescence;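 active means thallium signal drop more than 5 SD beyond the mean of the no-compound control wells, seen in both duplicate plates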;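 further: signal is fluorescence rise after thallium addition divided by baseline fluorescence; plate controls were assay buffer only for no effect and full block by chlorpromazine control for full effect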
# HEK293 Tl ctr: thallium flux in non-induced HEK293 cells, confirmation, counter-screen for KCNK9 inhibitor project, cell-based, second counter screen, non-induced KCNK9-HEK293; shares compounds with KCNK9 inh; FluxOR thallium flux; inhibition, % at 10 µM; actives 40% (n = 4,900); AID 492997, 2010;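 active means thallium signal drop beyond 5 SD of the untreated control mean, on both duplicate plates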;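 further: plate controls were buffer only IC0 wells for no effect and SID17386958 at its maximal inhibitory level for full effect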
# KCNK3 confirm: retest of human KCNK3 channel inhibitors, confirmation, CHO cells, FluxOR thallium flux, triplicate | actives 99% (n = 2,400) | ratio percent of control, % at 10 µM | FluxOR fluorescence; 0% buffer, 100% carvedilol maximal block | shares compounds with KCNK3 block;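 active means ratio percent of control, averaged over triplicates, above buffer control mean plus 5 SD, cut at about 64% in these data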;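 further: ratio is the fluorescence rise from min to max over baseline after thallium stimulus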
# KCNK3 noninduced: thallium flux inhibition in non-induced cells, primary screen, counter-screen for KCNK3 inhibitor project, cell-based, non-induced KCNK3 line, FluxOR thallium, triplicate; shares compounds with KCNK3 block; non-induced KCNK3 parental cells; stronger effect = lower value; thallium flux ratio (lower = more inhibition) at 10 µM; actives 40% (n = 2,400); AID 651747, 2012;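 active means thallium flux ratio, averaged over three wells, more than 5 SD below the buffer control mean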;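 further: host cells are CHO cells without KCNK3 induction; ratio is peak minus trough fluorescence over baseline then normalized to buffer controls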
# Numbers without * were called inactive; i = inactive; x = no result given; + = active, no number. Compounds with a hit are over-represented: about 3.7% of the library has one in this group of screens.
SMILES,KCNK3 block,KCNQ1 inh,KCNQ1 pot,KCNK9 inh,Kir21 block,hERG protect,KCNQ1 block val,CHO Tl flux,KCNQ1 ephys val,KCNQ2 spec,KCNQ1-KCNE1 inh,KCNK3 confirm,KCNK3 noninduced,others
N#Cc1nc(Cc2ccccc2)oc1N1CCC(C(N)=O)CC1,i,i,i,i,-1.9,-6,x,x,x,x,x,x,x,
CC1CCCN(C(=O)COC(=O)c2ccc(=O)n(Cc3ccccc3)n2)C1 (configuration not stated),i,i,i,i,-0.78,-13,x,x,x,x,x,x,x,
Cc1nc(SCc2ccc(C(=O)O)cc2)c2c(C)c(C)sc2n1,i,i,i,i,1.9,-10,x,x,x,x,x,x,x,KCNK9 block conf=i;Kir2-1 spec=i;HEK293 Tl ctr=i
Cc1ccc(Nc2nc(NCCO)c3ccccc3n2)cc1C,-12*,7*,i,i,-6.9*,-20,102*,0.39,i,66%*,84%*,128*,i,
CCCCCOc1ccc(Br)cc1/C(C)=N/NC1=NCCN1,-11*,i,i,-11*,-14*,-22,x,x,x,x,x,105*,0.13*,KCNK9 block conf=41%*;Kir2-1 spec=66%*;HEK293 Tl ctr=i
O=C(/C=C/c1cccs1)NC(=S)Nc1ccc(S(=O)(=O)Nc2ccccc2C(F)(F)F)cc1,i,i,i,i,-0.03,-10,x,x,x,x,x,x,x,KCNK9 block conf=i;Kir2-1 spec=i;HEK293 Tl ctr=i
Cc1ccc(OCCOCCN2CCN(C)CC2)c(C(C)(C)C)c1,i,i,i,i,-1.8,-10,x,x,x,x,x,x,x,
COc1ccc(-c2csc3ncnc(N4CCN(c5ccccc5)CC4)c23)cc1,i,15*,i,-6.7*,0.13,-13,134*,0.37*,x,132%*,+,106*,0.13*,
CCC(C(=O)Nc1cccc(C(F)(F)F)c1)c1ccccc1 (configuration not stated),-9.4*,11*,i,-10*,0.18,-12,104*,0.4,+,72%*,116%*,128*,0.13*,KCNK9 block conf=64%*;Kir2-1 spec=i;HEK293 Tl ctr=44%*
COc1ccccc1NS(=O)(=O)c1ccc2oc(SCc3ccc(F)cc3)nc2c1,i,i,i,i,-0.37,-22,x,x,x,x,x,x,x,
O=C(C(Cc1ccccc1)n1cccc1)N1CCN(c2cccc(Cl)c2)CC1 (configuration not stated),-9.2*,8*,i,i,-2,-6,116*,0.33*,x,117%*,158%*,98*,0.14*,
O=C(NCCC(=O)N1CCN(c2ccc(F)cc2)CC1)c1ccco1,i,x,x,x,x,x,x,x,x,x,x,x,x,
O=S(=O)(Nc1ccccc1O)c1ccc(-c2ccccc2)cc1,-11*,15*,i,i,-2.2,-11,136*,0.39,i,94%*,76%*,120*,i,
c1ccc(-c2cc(-c3nc4ccccc4[nH]3)c3ccccc3n2)cc1,-10*,8*,i,-7.6*,-0.14,-38,149*,0.25*,x,122%*,+,143*,0.13*,
Cc1cccc2sc(NC(=O)C3c4ccccc4Oc4ccccc43)nc12,-10*,13*,i,-10*,-0.49,-13,112*,0.45,i,76%*,144%*,130*,0.15*,KCNK9 block conf=44%*;Kir2-1 spec=i;HEK293 Tl ctr=40%*
CC(=O)c1ccc(OCc2cc(C(=O)NC(C)CCn3cccn3)no2)cc1 (configuration not stated),i,i,i,i,-1.4,-7,x,x,x,x,x,x,x,
Cc1ccc(CNC(=O)CCC(=O)N2CC(C)Oc3ccc(Cl)cc32)cc1 (configuration not stated),i,i,i,i,0.59,-10,x,x,x,x,x,x,x,
O=C(Oc1cccc(Nc2ncnc3ccccc23)c1)c1ccccc1Cl,-9.6*,12*,i,-9*,1.6,-23,140*,0.31*,x,131%*,+,139*,i,KCNK9 block conf=52%*;Kir2-1 spec=42%*;HEK293 Tl ctr=44%*

# Screening data: PubChem, Johns Hopkins Ion Channel Center
